Tests used:
Assay type in all cases: functional
[1] = Cytotoxicity against human NCI/ADR cells by sulforhodamine B assay; details: NCI/ADR-RES; for CC50: read-out: LC50 (the source's name)
Outline: (§1)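 Growth of the human tumor cell line was read colorimetrically with sulforhodamine B, following the NCI standard protocol, with doxorubicin as positive control. Compounds were tested at four concentrations in 10-fold dilutions (0.25 to 250). Dose-response curves gave GI50 (the concentration for 50% growth inhibition), TGI (total growth inhibition) and LC50 (50% cell death).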

MCF7 = experiment: Cytotoxicity against human MCF7 cells by sulforhodamine B assay; details: for CC50: read-out: LC50 (the source's name); outline: as §1
UACC-62 = experiment: Cytotoxicity against human UACC62 cells by sulforhodamine B assay; outline: as §1
K562 = experiment: Cytotoxicity against human K562 cells by sulforhodamine B assay; details: for CC50: read-out: LC50 (the source's name); outline: as §1
[2] = Cytotoxicity against human PCO3 cells by sulforhodamine B assay; details: for CC50: read-out: LC50 (the source's name); outline: as §1
NCI-H460 = experiment: Cytotoxicity against human NCI-H460 cells by sulforhodamine B assay; details: for CC50: read-out: LC50 (the source's name); outline: as §1
HT-29 = experiment: Cytotoxicity against human HT-29 cells by sulforhodamine B assay; details: for CC50: read-out: LC50 (the source's name); outline: as §1
OVCAR-3 = experiment: Cytotoxicity against human OVCAR-3 cells by sulforhodamine B assay; details: for CC50: read-out: LC50 (the source's name); outline: as §1

SMILES: COc1cccc2c1C(=O)c1c(O)c3c(c(O)c1C2=O)C[C@@](O)(C(=O)CO)C[C@@H]3O[C@H]1C[C@H](N)[C@H](O)[C@H](C)O1 [DOXORUBICIN]
- GI50 [1]: 5.99 µM
- TGI [1]: > 100 µM
- CC50 [1]: > 100 µM
- GI50 (MCF7): 0.04 µM
- TGI (MCF7): 1.84 µM
- CC50 (MCF7): 46 µM
- GI50 (UACC-62): 0.18 µM
- TGI (UACC-62): 0.55 µM
- GI50 (K562): 0.03 µM
- TGI (K562): 0.33 µM
- CC50 (K562): > 100 µM
- GI50 [2]: 0.17 µM
- TGI [2]: 2.3 µM
- CC50 [2]: > 100 µM
- GI50 (NCI-H460): 0.05 µM
- TGI (NCI-H460): 1.42 µM
- CC50 (NCI-H460): 37.9 µM
- GI50 (HT-29): 0.18 µM
- TGI (HT-29): 46 µM
- CC50 (HT-29): > 100 µM
- GI50 (OVCAR-3): 0.07 µM
- TGI (OVCAR-3): 8.11 µM
- CC50 (OVCAR-3): > 100 µM

SMILES: CC1=CC[C@@H]([C@@](C)(O)CCCC(C)(C)NC(=S)N/N=C\c2ccc(C)cc2)CC1
- GI50 [1]: 6.51 µM
- TGI [1]: 30.5 µM
- CC50 [1]: > 100 µM
- GI50 (MCF7): 7.23 µM
- TGI (MCF7): > 100 µM
- CC50 (MCF7): > 100 µM
- GI50 (UACC-62): 11.6 µM
- LC50 (50% cell kill) (UACC-62): 52.3 µM
- TGI (UACC-62): 39 µM
- GI50 (K562): 0.14 µM
- TGI (K562): 7.95 µM
- CC50 (K562): > 100 µM
- GI50 [2]: 6.75 µM
- TGI [2]: 45.7 µM
- CC50 [2]: > 100 µM
- GI50 (NCI-H460): 10.1 µM
- TGI (NCI-H460): > 100 µM
- CC50 (NCI-H460): > 100 µM
- GI50 (HT-29): 10.4 µM
- TGI (HT-29): 80.4 µM
- CC50 (HT-29): > 100 µM
- GI50 (OVCAR-3): 6.02 µM
- TGI (OVCAR-3): 11.8 µM
- CC50 (OVCAR-3): 45.3 µM

— ChEMBL document CHEMBL1177875, “Antitumor activity of (-)-alpha-bisabolol-based thiosemicarbazones against human tumor cell lines” (2010)
